Key:
Quinone oxidoreductase = molecular target: T1, Quinone oxidoreductase (Homo sapiens, UniProt Q08257); assay: (§1) Covalent binding affinity to CRYZ at Cys45 residue in human NCI-H358 cells assessed as reduction of log2 H/L ratio for tryptic peptide […] incubated for 4 hrs followed by cell lysis and subsequently labelled with light thiol probe N-((S)-18-iodo-11-isopropyl-10,13,17-trioxo-3,6-dioxa-9,12,16-triazaoctadecyl)-6-((4R,5S)-5-methyl-2-oxoimidazolidin-4-yl)hexanamide and heavy thiol probe 4 for 1 hr under dark conditions followed by tryptic digestion for overnight and measured by discovery ABPP based nano LC-MS/MS analysis
T1 sequence (Q08257 whole entry): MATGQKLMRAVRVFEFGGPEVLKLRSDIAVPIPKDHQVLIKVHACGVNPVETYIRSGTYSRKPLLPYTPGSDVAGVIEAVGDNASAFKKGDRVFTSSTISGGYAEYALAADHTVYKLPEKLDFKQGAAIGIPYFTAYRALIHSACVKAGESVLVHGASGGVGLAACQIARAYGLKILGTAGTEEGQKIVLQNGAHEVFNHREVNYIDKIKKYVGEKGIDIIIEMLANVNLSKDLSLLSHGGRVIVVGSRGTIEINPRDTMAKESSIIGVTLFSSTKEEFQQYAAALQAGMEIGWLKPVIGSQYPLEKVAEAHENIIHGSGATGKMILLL
Procedure, shortened: (§2)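 H358 cells were treated 4 h with DMSO, 0.08, 0.4, 2 or 10 μM, each paired with DMSO control cells, in biological duplicate. After lysis and denaturation, treated lysate took heavy thiol probe and control lysate took light probe. Lysates were combined equally, and probe-labelled tryptic peptides were streptavidin-enriched. Peptides were run twice by 180 min data-dependent nano LC-MS/MS. Hits needed log2 H/L below −0.776 (3σ) plus a dose-dependent decrease.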

GTPase KRas [1] = molecular target: T2, GTPase KRas (Homo sapiens, UniProt P01116, G12C); assay: as §1, with “KRAS G12C mutant” for “CRYZ”, “Cys12” for “Cys45”, “by” for “by discovery”, “ABPP target occupancy” for “ABPP”, “UHPLC Q-SIM MS” for “nano LC-MS/MS”
Procedure, shortened: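 Target occupancy: H358 cells were treated 4 h with DMSO, 0.08, 0.4, 2 or 10 μM, each paired with DMSO controls, in duplicate. Lysates were labelled heavy (treated) or light (control) with thiol probe, combined, trypsinized and streptavidin-enriched. The LVVVGAC*GVGK peptide pair was measured by UHPLC Q-SIM, with AUC H/L as occupancy. Each point averaged four MS injections, and IC50 came from the concentration-response curve.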

[2] = system: GTPase KRas (Homo sapiens), P01116 [G12C]; assay: (§3) Covalent binding affinity to KRAS G12C mutant at Cys12 residue in human NCI-H358 cells assessed as log2 H/L ratio at 10 uM pretreated for 3 hrs followed by N-(((6S,7R)-7-(4-chloro-3-fluorophenyl)-1,4-oxazepan-6-yl)methyl)-2-hydroxyacetamide treatment for 3 hrs by competitive TMT click chemistry pull-down experiment based LC-MS/MS analysis; assay type: cell-based; conditions: time 6.0 hrs
Procedure, shortened: (§4)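 H358 cells were pretreated with DMSO (n = 3) or 10 μM compound for 3 h, then 2 μM alkyne probe was added for another 3 h. Cells were lysed, clicked onto azide-agarose resin, digested, TMT-labelled and pooled. The pool was fractionated by high-pH HPLC and each fraction run twice by 60 min low-pH nano LC-MS/MS. Readout was log2 compound/DMSO normalized reporter intensity, with a least-squares means test and FDR adjustment.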

NCI-H23 = assay: Antiproliferative activity against human NCI-H23 cells harboring KRAS G12C mutant assessed as reduction in cell viability; assay type: functional, cell-based
[3] = molecular target: T3, Retinaldehyde dehydrogenase 3 (Homo sapiens) (UniProt P47895); assay: as §3, with “ALDH1A3” for “KRAS G12C mutant”, “Cys52” for “Cys12”; assay type: cell-based; conditions: time 6.0 hrs; procedure, shortened: as §4
T3 sequence (whole entry): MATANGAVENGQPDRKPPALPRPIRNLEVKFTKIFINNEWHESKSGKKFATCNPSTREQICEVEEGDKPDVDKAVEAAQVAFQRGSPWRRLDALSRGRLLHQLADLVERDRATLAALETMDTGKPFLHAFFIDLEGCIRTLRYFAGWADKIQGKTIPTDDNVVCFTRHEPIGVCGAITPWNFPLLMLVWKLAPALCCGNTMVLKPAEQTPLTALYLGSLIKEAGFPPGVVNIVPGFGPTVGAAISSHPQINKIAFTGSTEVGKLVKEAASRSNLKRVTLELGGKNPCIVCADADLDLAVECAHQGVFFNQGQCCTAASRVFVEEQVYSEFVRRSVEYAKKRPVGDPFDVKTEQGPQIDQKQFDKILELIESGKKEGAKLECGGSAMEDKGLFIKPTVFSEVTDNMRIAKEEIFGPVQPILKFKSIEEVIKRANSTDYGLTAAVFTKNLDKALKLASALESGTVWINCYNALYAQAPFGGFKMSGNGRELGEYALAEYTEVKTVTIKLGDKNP

MIA PaCa-2 = assay: Antiproliferative activity against human MIA PaCa-2 cells harboring KRAS G12C mutant assessed as reduction in cell viability; assay type: functional, cell-based
[4] = molecular target: T4, Quinone oxidoreductase (Homo sapiens) (UniProt Q08257); assay: as §3, with “CRYZ” for “KRAS G12C mutant”, “Cys45” for “Cys12”; assay type: cell-based; conditions: time 6.0 hrs; procedure, shortened: as §4
T4 sequence (whole entry): T1 sequence (Q08257 whole entry)

[5] = molecular target: T5, Reticulon-4 (Homo sapiens) (UniProt Q9NQC3); assay: as §3, with “RTN4” for “KRAS G12C mutant”, “Cys1101” for “Cys12”; assay type: cell-based; conditions: time 6.0 hrs; procedure, shortened: as §4
T5 sequence (whole entry): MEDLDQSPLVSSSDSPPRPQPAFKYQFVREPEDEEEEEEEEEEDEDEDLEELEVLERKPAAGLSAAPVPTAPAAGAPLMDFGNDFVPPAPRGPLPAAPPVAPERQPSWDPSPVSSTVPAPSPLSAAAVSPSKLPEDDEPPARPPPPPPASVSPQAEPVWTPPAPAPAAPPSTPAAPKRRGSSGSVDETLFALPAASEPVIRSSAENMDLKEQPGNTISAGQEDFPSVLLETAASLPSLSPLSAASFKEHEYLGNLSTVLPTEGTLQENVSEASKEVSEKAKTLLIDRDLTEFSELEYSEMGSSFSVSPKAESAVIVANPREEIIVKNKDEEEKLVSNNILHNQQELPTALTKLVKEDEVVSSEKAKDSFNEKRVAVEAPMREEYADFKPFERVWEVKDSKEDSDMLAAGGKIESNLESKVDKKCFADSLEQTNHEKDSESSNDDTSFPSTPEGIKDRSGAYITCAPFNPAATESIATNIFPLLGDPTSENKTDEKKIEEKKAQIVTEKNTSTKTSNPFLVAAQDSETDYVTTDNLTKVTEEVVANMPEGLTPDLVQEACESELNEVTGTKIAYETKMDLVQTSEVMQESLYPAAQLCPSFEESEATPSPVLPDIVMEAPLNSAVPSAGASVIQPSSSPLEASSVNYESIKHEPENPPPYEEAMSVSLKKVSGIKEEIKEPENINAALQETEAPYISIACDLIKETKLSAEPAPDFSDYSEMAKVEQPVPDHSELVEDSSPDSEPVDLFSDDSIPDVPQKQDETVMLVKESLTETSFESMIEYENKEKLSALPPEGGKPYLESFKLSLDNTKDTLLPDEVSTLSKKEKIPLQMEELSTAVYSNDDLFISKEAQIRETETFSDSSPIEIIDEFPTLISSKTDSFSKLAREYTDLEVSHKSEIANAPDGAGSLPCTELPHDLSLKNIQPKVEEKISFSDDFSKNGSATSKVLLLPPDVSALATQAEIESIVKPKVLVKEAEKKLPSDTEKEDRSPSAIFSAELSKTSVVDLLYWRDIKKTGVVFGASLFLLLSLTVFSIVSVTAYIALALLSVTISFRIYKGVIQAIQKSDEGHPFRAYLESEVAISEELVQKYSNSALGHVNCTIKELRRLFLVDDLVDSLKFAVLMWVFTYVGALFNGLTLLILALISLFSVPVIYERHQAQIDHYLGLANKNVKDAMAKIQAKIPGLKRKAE

Heme oxygenase 2 = molecular target: T6, Heme oxygenase 2 (Homo sapiens, UniProt P30519); assay: as §1, with “HMOX2” for “CRYZ”, “Cys282” for “Cys45”; procedure, shortened: as §2
T6 sequence (P30519 whole entry): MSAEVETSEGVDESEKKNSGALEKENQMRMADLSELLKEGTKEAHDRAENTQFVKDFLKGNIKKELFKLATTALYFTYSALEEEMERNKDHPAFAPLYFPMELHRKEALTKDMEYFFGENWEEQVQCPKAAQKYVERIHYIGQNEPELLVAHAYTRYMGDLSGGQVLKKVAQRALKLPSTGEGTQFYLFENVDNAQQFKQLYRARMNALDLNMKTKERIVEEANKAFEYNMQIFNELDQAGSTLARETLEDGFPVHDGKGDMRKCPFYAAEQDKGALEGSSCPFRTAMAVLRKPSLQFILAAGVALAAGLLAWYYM

[6] = system: GTPase KRas (Homo sapiens), P01116 [G12C]; assay: as §1, with “KRAS G12C mutant” for “CRYZ”, “Cys12” for “Cys45”; procedure, shortened: as §2
GTPase KRas [7] = molecular target: T2, GTPase KRas; assay: as above; procedure, shortened: as §2
[8] = molecular target: T7, Synaptic vesicle membrane protein VAT-1 homolog (Homo sapiens, UniProt Q99536); assay: as §1, with “VAT1” for “CRYZ”, “Cys” for “Cys45”; procedure, shortened: as §2
T7 sequence (Q99536 whole entry): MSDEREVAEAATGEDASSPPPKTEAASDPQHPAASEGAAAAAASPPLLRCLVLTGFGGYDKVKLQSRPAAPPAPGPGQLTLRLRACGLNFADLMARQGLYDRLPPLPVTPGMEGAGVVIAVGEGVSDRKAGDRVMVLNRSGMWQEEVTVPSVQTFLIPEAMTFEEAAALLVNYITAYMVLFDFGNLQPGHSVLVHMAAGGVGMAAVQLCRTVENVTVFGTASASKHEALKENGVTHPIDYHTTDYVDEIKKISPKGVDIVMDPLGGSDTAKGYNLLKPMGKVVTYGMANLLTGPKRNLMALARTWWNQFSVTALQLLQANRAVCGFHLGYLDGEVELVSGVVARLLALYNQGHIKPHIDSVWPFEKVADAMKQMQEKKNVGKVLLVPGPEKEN

IC50 (Quinone oxidoreductase): 8440 nM | IC50 (GTPase KRas [1]): 1800 nM | Ratio [2]: -1.8 | IC50 (NCI-H23): 700 nM | Ratio [3]: -1.1 | IC50 (MIA PaCa-2): 120 nM | Ratio [4]: 0.15 | Ratio [5]: -0.4 | IC50 (Heme oxygenase 2): 7640 nM | inhibition [6]: Dose-dependent effect | IC50 (GTPase KRas [7]): 1590 nM | IC50 [8]: 4540 nM
Structure (SMILES): C=CC(=O)N1CCN(c2ncnc3c(F)c(-c4c(O)cccc4F)c(Cl)cc23)CC1

From ChEMBL document CHEMBL4715824, “Chemical Proteomic Characterization of a Covalent KRASG12C Inhibitor” (ACS Med Chem Lett, 2018)
